Screens deposited in PubChem BioAssay by Broad Institute.
Compounds with a hit are over-represented: about 1.5% of the library has one in this group of screens.
C-LANA FP – inhibitors of KSHV LANA C-terminal domain DNA binding. inhibition, % at 9 µM. MBP-C-LANA/FAM-LBS DNA binding, fluorescence polarization. 340,000 tested, 0.078% active;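 active = highest replicate inhibition at or above 60% at 9 µM, even if other replicates fall short; inactive = all replicates below 60% inhibition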;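 also: 0% = neutral control wells and 100% = 4 µM acridine orange control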
LANA-H2A inh – blocks KSHV LANA binding to histone H2A/H2B. inhibition, % (no concentration beside the values). Q9QR71. 320,000 tested, 0.6% active. AID 2629. cell-free LANA-H2A/H2B peptide, fluorescence polarization; in the data active = inhibition mostly above about 10%, no sharp cut-off; inactive = mostly below about 6.7%
Target sequence (Q9QR71 whole entry, looked up): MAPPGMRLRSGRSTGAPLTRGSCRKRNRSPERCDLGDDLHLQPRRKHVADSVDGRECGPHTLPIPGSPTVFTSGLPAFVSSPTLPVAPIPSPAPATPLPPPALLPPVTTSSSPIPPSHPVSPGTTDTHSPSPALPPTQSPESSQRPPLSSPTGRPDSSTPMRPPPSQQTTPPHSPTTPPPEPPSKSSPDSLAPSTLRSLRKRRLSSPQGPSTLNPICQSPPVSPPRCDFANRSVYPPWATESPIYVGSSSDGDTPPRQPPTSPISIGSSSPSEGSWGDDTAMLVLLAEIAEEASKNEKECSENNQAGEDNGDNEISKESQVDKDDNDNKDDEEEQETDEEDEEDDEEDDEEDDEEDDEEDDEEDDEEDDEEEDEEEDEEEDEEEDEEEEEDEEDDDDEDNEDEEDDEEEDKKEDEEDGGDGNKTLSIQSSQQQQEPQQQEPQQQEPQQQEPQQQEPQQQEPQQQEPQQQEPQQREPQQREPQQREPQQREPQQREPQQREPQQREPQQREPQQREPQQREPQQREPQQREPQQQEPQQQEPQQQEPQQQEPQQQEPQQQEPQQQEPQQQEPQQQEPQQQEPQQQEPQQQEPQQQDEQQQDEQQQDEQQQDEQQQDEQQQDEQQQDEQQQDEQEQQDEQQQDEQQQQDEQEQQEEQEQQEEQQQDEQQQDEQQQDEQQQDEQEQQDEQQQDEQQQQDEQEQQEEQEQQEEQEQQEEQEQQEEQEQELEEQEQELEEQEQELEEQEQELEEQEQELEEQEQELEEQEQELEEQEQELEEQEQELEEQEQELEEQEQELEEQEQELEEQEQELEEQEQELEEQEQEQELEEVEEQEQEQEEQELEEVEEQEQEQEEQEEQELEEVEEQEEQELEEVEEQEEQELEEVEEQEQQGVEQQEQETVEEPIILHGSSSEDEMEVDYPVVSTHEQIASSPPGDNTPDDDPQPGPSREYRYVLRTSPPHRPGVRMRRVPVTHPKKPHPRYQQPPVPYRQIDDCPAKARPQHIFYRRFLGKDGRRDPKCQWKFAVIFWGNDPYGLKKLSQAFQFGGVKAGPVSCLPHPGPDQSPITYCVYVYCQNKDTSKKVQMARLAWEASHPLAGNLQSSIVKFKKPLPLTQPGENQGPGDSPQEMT
CAL PDZ FP-1 – human CAL PDZ-peptide interaction inhibition; Q9HD26; purified CAL PDZ, TMR-peptide fluorescence polarization, 1 h; inhibition, % at 20 µM; 330,000 tested, 0.02% active;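 active = highest replicate inhibition of at least 40%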;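 also: plate controls were DMSO neutral control wells for no effect and unlabeled competitor peptide control wells for full effect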
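Assay system – tagged CAL PDZ protein CerCALP, purified · Timing – 1 h at RT · Compound – single point, 20 µM · Measured by – fluorescence polarization from S- and P-plane intensities, G-factor corrected · Evaluation – inhibition from polarization loss · Probe or stimulus – TMR reporter peptide T*-PRC34 · Buffer or medium – pH 7.4 phosphate-saline buffer, reducing agent, detergent, IgG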
Keap1 Nrf2 FP – Keap1-Nrf2 (human) interaction inhibition; Q14145; Keap1 Kelch-Nrf2 peptide fluorescence polarization, 1536-well; inhibition, % at 9.4 µM; 340,000 tested, 0.15% active; AID 504523; in the data active = inhibition above about 12%;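 also: human Keap1 Kelch domain with fluorescein labeled Nrf2 9mer peptide probe; 0% = neutral control wells and 100% = peptide positive control; higher means more block of Keap1 binding to Nrf2 peptide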
CaV13 ICDI inh – Disruptors of the CACNA1D IQ motif to Ca2+-dependent inactivation inhibitor domain association, primary screening, Förster resonance energy transfer in intact living … | inhibition, % at 12.3 µM | 340,000 tested, 0.098% active | HEK cells, CFP/YFP FRET ICDI-IQ, plate reader, 10 min; percent FRET-ratio fall versus neutral wells;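 active = mean replicate inhibition of at least 30% and at least 1% of replicates passing that level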;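 also: 0% = median of the neutral control wells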
CAL PDZ FP-2 – CAL PDZ (human) peptide binding inhibition. purified CAL PDZ, TMR-peptide fluorescence polarization, 1 h. inhibition, % at 24.9 µM. AID 602252. Q9HD26. 300,000 tested, 0.92% active;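 active = mean inhibition of at least 30% with at least half of replicates also reaching 30%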;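 also: 0% = DMSO neutral control and 100% = excess unlabeled competitor peptide PRC23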
* = called active by the depositor; ! = repeats disagree.

What do the screens show for `O=S(=O)(Nc1ccc(-c2nc3cccnc3s2)cc1)c1ccccc1F`?
C-LANA FP: -8; LANA-H2A inh: -1; CAL PDZ FP-1: 0; Keap1 Nrf2 FP: -6; CaV13 ICDI inh: 10; CAL PDZ FP-2: -3

How did CCC(C(=O)Nc1cc(C(=O)Nc2cc(C)ccn2)ccc1Cl)c1ccccc1 (centres undefined) do in these assays?
C-LANA FP: 1; LANA-H2A inh: 4; CAL PDZ FP-1: -1; Keap1 Nrf2 FP: -2; CaV13 ICDI inh: -5; CAL PDZ FP-2: -3

What do the screens show for `O=C(COC(=O)CN1C(=O)c2ccccc2C1=O)Nc1ncc(Cl)cc1Cl`?
C-LANA FP: 0; LANA-H2A inh: 0; CAL PDZ FP-1: 0; Keap1 Nrf2 FP: -4; CaV13 ICDI inh: -7; CAL PDZ FP-2: -2

How did O=C(N/N=C\c1c(O)ccc2ccccc12)c1ccc(S(=O)(=O)N2CCCCC2)cc1 do in these assays?
C-LANA FP: 1; LANA-H2A inh: 24*; CAL PDZ FP-1: -1; Keap1 Nrf2 FP: -4; CaV13 ICDI inh: -8; CAL PDZ FP-2: -3

How did Cc1cc(C)cc(S(=O)(=O)c2cnc3ccccc3n2)c1 do in these assays?
C-LANA FP: 1; LANA-H2A inh: 14*; CAL PDZ FP-1: -3; Keap1 Nrf2 FP: -2; CaV13 ICDI inh: -5; CAL PDZ FP-2: 1

What do the screens show for `COC(=O)C(CC(=O)c1ccc(C)cc1)n1nc(C)cc1C` (centres undefined)?
C-LANA FP: -1; LANA-H2A inh: 2; CAL PDZ FP-1: 0; Keap1 Nrf2 FP: 5; CaV13 ICDI inh: -5; CAL PDZ FP-2: 129*

How did CC(C)c1cc(C(=O)Nc2cc(Br)ccc2O)no1 do in these assays?
C-LANA FP: -1; LANA-H2A inh: -1; CAL PDZ FP-1: 1; Keap1 Nrf2 FP: -4; CaV13 ICDI inh: -8; CAL PDZ FP-2: 2

Results for NC(=NCCc1ccc(Cl)cc1)NS(=O)(=O)c1ccc(F)cc1 ?
C-LANA FP: 0; LANA-H2A inh: 2; CAL PDZ FP-1: -1; Keap1 Nrf2 FP: 5; CaV13 ICDI inh: -4; CAL PDZ FP-2: 46*

Results for Cc1ccccc1S(=O)(=O)/N=C(/Nc1c(C)n(C)n(-c2ccccc2)c1=O)c1ccccc1 ?
C-LANA FP: 6; LANA-H2A inh: -3; CAL PDZ FP-1: -1; Keap1 Nrf2 FP: -4; CaV13 ICDI inh: -8; CAL PDZ FP-2: 40*

How did C#CCN(C(=O)c1ccc(OC2CCN(Cc3ccccn3)CC2)cc1)C1CCCCC1 do in these assays?
C-LANA FP: 0; LANA-H2A inh: 0; CAL PDZ FP-1: 1; Keap1 Nrf2 FP: 3; CaV13 ICDI inh: -7; CAL PDZ FP-2: 55*

Results for CCN(CC)c1ccc2c(c1)CCCN2 ?
LANA-H2A inh: 20*

How did Cc1cc(C(=O)COc2ccccc2Cl)c(C)n1-c1ccc2c(c1)OCO2 do in these assays?
C-LANA FP: 0; LANA-H2A inh: 10; CAL PDZ FP-1: -1; Keap1 Nrf2 FP: -1; CaV13 ICDI inh: -4; CAL PDZ FP-2: 45*

What do the screens show for `Cc1ccc2c(c1)c1ncnc(N3CCOCC3)c1n2C`?
C-LANA FP: 0; LANA-H2A inh: -2; CAL PDZ FP-1: -1; Keap1 Nrf2 FP: -2; CaV13 ICDI inh: -4; CAL PDZ FP-2: 42*

How did Cc1c(NS(=O)(=O)c2ccc(S(=O)(=O)c3ccccc3)s2)c(=O)n(-c2ccccc2)n1C do in these assays?
C-LANA FP: 0; LANA-H2A inh: -2; CAL PDZ FP-1: 0; Keap1 Nrf2 FP: -6; CaV13 ICDI inh: -3; CAL PDZ FP-2: 50*

Results for Cc1ccc2nc(-c3ccco3)c(Cc3ccccc3C(F)(F)F)n2c1 ?
CaV13 ICDI inh: -7

What do the screens show for `O=C(Nc1cccc([N+](=O)[O-])c1)OCc1ccc2c(c1)OCO2`?
CaV13 ICDI inh: -13

Results for CCOC(=O)C1(CCOc2ccccc2)CCN(Cc2ccc(C)o2)CC1 ?
C-LANA FP: 0; LANA-H2A inh: 4; CAL PDZ FP-1: -1; Keap1 Nrf2 FP: -8; CaV13 ICDI inh: -7; CAL PDZ FP-2: 53*

Results for Oc1ccc(Cl)cc1CNc1cnc2ccccc2c1 ?
C-LANA FP: -1; LANA-H2A inh: -6; CAL PDZ FP-1: -1; Keap1 Nrf2 FP: -5; CaV13 ICDI inh: -2; CAL PDZ FP-2: -3

What do the screens show for `COc1cccc(C(=O)N2CCC2(C)C(=O)O)c1` (centres undefined)?
CaV13 ICDI inh: -10

Results for CCCCN(CC)CCCNC(=O)c1cn(CC(C)C)c(=O)c2c1c1ccccc1n2C ?
C-LANA FP: 2; LANA-H2A inh: 0; CAL PDZ FP-1: 1; Keap1 Nrf2 FP: -2; CaV13 ICDI inh: -19; CAL PDZ FP-2: -1

Results for CC12CCC(C(=O)N(NC(=O)c3ccccc3Cl)C1=O)C2(C)C (centres undefined) ?
C-LANA FP: 0; LANA-H2A inh: 1; CAL PDZ FP-1: -3; Keap1 Nrf2 FP: 0; CaV13 ICDI inh: -10; CAL PDZ FP-2: 1

What do the screens show for `CCN1/C(=C/c2sc(-c3ccccc3C)c[n+]2C)Sc2ccccc21`?
C-LANA FP: -8; CAL PDZ FP-1: 1; Keap1 Nrf2 FP: -2; CaV13 ICDI inh: active; CAL PDZ FP-2: 6

Results for Cc1ccc(CS(=O)Cc2ccc(C(=O)NCC(C)c3ccccc3)o2)cc1 (centres undefined) ?
C-LANA FP: 0; LANA-H2A inh: 4; CAL PDZ FP-1: -1; Keap1 Nrf2 FP: -4; CaV13 ICDI inh: -3; CAL PDZ FP-2: 82*

What do the screens show for `C[C@]12CC[C@@H]3c4ccc(O)cc4CC[C@H]3[C@@H]1CC[C@@H]2O`?
C-LANA FP: 4; LANA-H2A inh: -1; CAL PDZ FP-1: -1; Keap1 Nrf2 FP: 0; CaV13 ICDI inh: -5; CAL PDZ FP-2: 3

How did O=C(O)C(Cc1ccccc1)N1C(=O)/C(=C/C=C/c2ccco2)SC1=S (centres undefined) do in these assays?
C-LANA FP: 106*; CAL PDZ FP-1: -1; Keap1 Nrf2 FP: 26*; CaV13 ICDI inh: -7; CAL PDZ FP-2: -2

What do the screens show for `CN(Cc1cccc(F)c1)C(=O)c1ccc2c(=O)n3c(nc2c1)CCC3`?
C-LANA FP: 0; LANA-H2A inh: -3; CAL PDZ FP-1: 0; Keap1 Nrf2 FP: -9; CaV13 ICDI inh: -6; CAL PDZ FP-2: 65*

What do the screens show for `COc1cccc(Cl)c1NC(=O)N1CCN(c2ccnc3cc(Cl)ccc23)CC1`?
C-LANA FP: -1; LANA-H2A inh: 40*; CAL PDZ FP-1: -1; Keap1 Nrf2 FP: -7; CaV13 ICDI inh: -12; CAL PDZ FP-2: -5

What do the screens show for `Cc1ccc(C(=O)NCCc2ccccc2)cc1N1CCCC1=O`?
C-LANA FP: 0; LANA-H2A inh: 1; CAL PDZ FP-1: -2; Keap1 Nrf2 FP: -2; CAL PDZ FP-2: -1

What do the screens show for `CC(=O)c1cccc(N2C(=O)CC(N3CCN(S(=O)(=O)c4ccc(Cl)cc4)CC3)C2=O)c1` (centres undefined)?
C-LANA FP: 4; LANA-H2A inh: -1; CAL PDZ FP-1: 0; Keap1 Nrf2 FP: 0; CaV13 ICDI inh: -5
